Results from ChEMBL document CHEMBL1145326, “Antimycobacterial agents. Novel diarylpyrrole derivatives of BM212 endowed with high activity toward Mycobacterium tuberculosis and low cytotoxicity” (2006).
Values after ≈ are worked out from the molar mass of the structure shown.

Key:
Mycobacterium marinum = test: Antibacterial activity against Mycobacterium marinum; format: functional
Outline: (§1)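 MIC by serial 2-fold tube dilution. Compound DMSO stocks were filter-sterilised (0.2 µm) and diluted in water. Tubes were inoculated with 10⁵–10⁶ CFU/mL of each mycobacterium and incubated at 37 °C for 3–21 days. Each run included a drug-free control tube. Values are in µg/mL.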

Vero [1] = test: Cytotoxicity against Vero cell line; format: functional, Chlorocebus sabaeus
Outline: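 Vero cells were cultured for 24 h, then the medium was replaced with medium holding decreasing compound concentrations. After 5 days the cells were trypsinised and counted in a Neubauer chamber, in triplicate. MNTD₅₀ (µg/mL) is the concentration that decreased cell multiplication by less than 50% of control.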

Mycobacterium avium = test: Antibacterial activity against Mycobacterium avium; format: functional; outline: as §1
[2] = system: Mycobacterium tuberculosis; test: Antibacterial activity against Mycobacterium tuberculosis 103471; format: functional; outline: as §1
[3] = system: Mycolicibacterium smegmatis; test: Antibacterial activity against Mycobacterium smegmatis; format: functional; outline: as §1
Vero [4] = test: Protection index, cytotoxicity against Vero cell line/antibacterial activity against Mycobacterium tuberculosis 103471; format: functional
Outline: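 Protection index is the ratio of Vero-cell MNTD₅₀ (cell counts after 5-day exposure) to the MIC against M. tuberculosis CIP 103471. The MIC came from 2-fold tube dilution, inoculum 10⁵–10⁶ CFU/mL, 37 °C.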

[5] = system: Mycobacterium tuberculosis; test: Antibacterial activity against intramacrophagic Mycobacterium tuberculosis; format: functional

SMILES	MIC (Mycobacterium marinum)	Maximal non-toxic dose 50 (Vero [1])	MIC (Mycobacterium avium)	MIC [2]	MIC [3]	PI (Vero [4])	MCC [5]
Cc1c(CN2CCSCC2)cc(-c2ccc(F)cc2F)n1-c1ccc(F)cc1	16 µg/mL (≈ 39.8 µM)	16 µg/mL	16 µg/mL (≈ 39.8 µM)	0.5 µg/mL (≈ 1.24 µM)	> 16 µg/mL	32	–
Cc1c(CN2CCN(C)CC2)cc(-c2ccc(F)cc2)n1-c1ccccc1Cl	> 16 µg/mL	8 µg/mL	> 16 µg/mL	4 µg/mL (≈ 10.1 µM)	> 16 µg/mL	2	–
Cc1cccc(-n2c(-c3ccc(F)cc3)cc(CN3CCSCC3)c2C)c1	> 16 µg/mL	8 µg/mL	16 µg/mL (≈ 42 µM)	4 µg/mL (≈ 10.5 µM)	> 16 µg/mL	2	–
Cc1ccc(-c2cc(CN3CCN(C)CC3)c(C)n2-c2ccc(F)cc2)cc1	> 16 µg/mL	8 µg/mL	4 µg/mL (≈ 10.6 µM)	4 µg/mL (≈ 10.6 µM)	8 µg/mL (≈ 21.2 µM)	2	–
Cc1ccc(-n2c(-c3ccc(F)cc3)cc(CN3CCSCC3)c2C)cc1	8 µg/mL (≈ 21 µM)	32 µg/mL	8 µg/mL (≈ 21 µM)	1 µg/mL (≈ 2.63 µM)	16 µg/mL (≈ 42 µM)	32	–
Cc1ccccc1-n1c(-c2ccc(F)cc2)cc(CN2CCN(C)CC2)c1C	> 16 µg/mL	2 µg/mL	> 16 µg/mL	> 16 µg/mL	> 16 µg/mL	–	–
Cc1ccc(-c2cc(CN3CCSCC3)c(C)n2-c2ccc(F)cc2)cc1	8 µg/mL (≈ 21 µM)	64 µg/mL	8 µg/mL (≈ 21 µM)	0.4 µg/mL (≈ 1.05 µM)	16 µg/mL (≈ 42 µM)	160	3 µg/mL
Cc1c(CN2CCSCC2)cc(-c2ccccc2F)n1-c1ccc(F)cc1	> 16 µg/mL	16 µg/mL	16 µg/mL (≈ 41.6 µM)	0.5 µg/mL (≈ 1.3 µM)	> 16 µg/mL	32	–
Cc1c(CN2CCN(C)CC2)cc(-c2ccc(F)cc2)n1-c1ccc(Cl)cc1Cl	8 µg/mL (≈ 18.5 µM)	2 µg/mL	4 µg/mL (≈ 9.25 µM)	4 µg/mL (≈ 9.25 µM)	> 16 µg/mL	0.5	–
NNC(=O)c1ccncc1 [ISONIAZID]	16 µg/mL (≈ 117 µM)	32 µg/mL	32 µg/mL (≈ 233 µM)	0.25 µg/mL (≈ 1.82 µM)	64 µg/mL (≈ 467 µM)	128	–
Cc1cccc(-c2cc(CN3CCSCC3)c(C)n2-c2ccc(F)cc2)c1	> 16 µg/mL	4 µg/mL	8 µg/mL (≈ 21 µM)	2 µg/mL (≈ 5.26 µM)	> 16 µg/mL	2	–
Cc1c(CN2CCSCC2)cc(-c2ccc(F)cc2)n1-c1ccc(Cl)cc1Cl	8 µg/mL (≈ 18.4 µM)	4 µg/mL	2 µg/mL (≈ 4.59 µM)	1 µg/mL (≈ 2.3 µM)	16 µg/mL (≈ 36.7 µM)	4	–
Cc1c(CN2CCN(C)CC2)cc(-c2ccc(F)cc2F)n1-c1ccc(F)cc1	> 16 µg/mL	8 µg/mL	16 µg/mL (≈ 40.1 µM)	4 µg/mL (≈ 10 µM)	> 16 µg/mL	2	–
Cc1c(CN2CCN(C)CC2)cc(-c2ccccc2F)n1-c1ccc(F)cc1	> 16 µg/mL	4 µg/mL	> 16 µg/mL	> 16 µg/mL	> 16 µg/mL	–	–
Cc1ccccc1-c1cc(CN2CCSCC2)c(C)n1-c1ccc(F)cc1	> 16 µg/mL	8 µg/mL	8 µg/mL (≈ 21 µM)	4 µg/mL (≈ 10.5 µM)	> 16 µg/mL	2	–
Cc1c(CN2CCSCC2)cc(-c2ccc(F)cc2)n1-c1ccc(F)cc1F	16 µg/mL (≈ 39.8 µM)	16 µg/mL	16 µg/mL (≈ 39.8 µM)	2 µg/mL (≈ 4.97 µM)	> 16 µg/mL	8	–

SMILES	MIC (Mycobacterium marinum)	Maximal non-toxic dose 50 (Vero [1])	MIC (Mycobacterium avium)	MIC [2]	MIC [3]	PI (Vero [4])	MCC [5]
Cc1c(CN2CCN(C)CC2)cc(-c2ccc(Cl)cc2)n1-c1ccc(Cl)cc1	100 µg/mL (≈ 241 µM)	4 µg/mL	0.4 µg/mL (≈ 0.965 µM)	0.7 µg/mL (≈ 1.69 µM)	25 µg/mL (≈ 60.3 µM)	5.6	–
Cc1ccccc1-n1c(-c2ccc(F)cc2)cc(CN2CCSCC2)c1C	> 16 µg/mL	16 µg/mL	16 µg/mL (≈ 42 µM)	8 µg/mL (≈ 21 µM)	> 16 µg/mL	2	–
Cc1c(CN2CCN(C)CC2)cc(-c2ccc(F)cc2)n1-c1ccccc1F	> 16 µg/mL	8 µg/mL	16 µg/mL (≈ 41.9 µM)	8 µg/mL (≈ 21 µM)	0.3 µg/mL (≈ 0.786 µM)	1	–
Cc1cccc(-n2c(-c3ccc(F)cc3)cc(CN3CCN(C)CC3)c2C)c1	> 16 µg/mL	16 µg/mL	> 16 µg/mL	16 µg/mL (≈ 42.4 µM)	> 16 µg/mL	1	–
Cc1cccc(-c2cc(CN3CCN(C)CC3)c(C)n2-c2ccc(F)cc2)c1	> 16 µg/mL	8 µg/mL	16 µg/mL (≈ 42.4 µM)	16 µg/mL (≈ 42.4 µM)	> 16 µg/mL	0.5	–
Cc1c(CN2CCSCC2)cc(-c2ccccc2Cl)n1-c1ccc(F)cc1	> 16 µg/mL	4 µg/mL	16 µg/mL (≈ 39.9 µM)	4 µg/mL (≈ 9.98 µM)	> 16 µg/mL	1	–
Cc1c(CN2CCN(C)CC2)cc(-c2ccc(F)cc2)n1-c1ccc(F)cc1F	16 µg/mL (≈ 40.1 µM)	16 µg/mL	16 µg/mL (≈ 40.1 µM)	16 µg/mL (≈ 40.1 µM)	> 16 µg/mL	1	–
Cc1c(CN2CCSCC2)cc(-c2ccc(F)cc2)n1-c1ccccc1F	> 16 µg/mL	8 µg/mL	8 µg/mL (≈ 20.8 µM)	0.5 µg/mL (≈ 1.3 µM)	8 µg/mL (≈ 20.8 µM)	16	3 µg/mL
Cc1ccc(-n2c(-c3ccc(F)cc3)cc(CN3CCN(C)CC3)c2C)cc1	8 µg/mL (≈ 21.2 µM)	8 µg/mL	16 µg/mL (≈ 42.4 µM)	16 µg/mL (≈ 42.4 µM)	> 16 µg/mL	0.5	–
CN[C@@H]1[C@H](O[C@H]2[C@H](O[C@H]3[C@H](O)[C@@H](O)[C@H](N=C(N)N)[C@@H](O)[C@@H]3N=C(N)N)O[C@@H](C)[C@]2(O)C=O)O[C@@H](CO)[C@H](O)[C@H]1O (stereo in doubt) [STREPTOMYCIN]	32 µg/mL (≈ 55 µM)	>64 µg/mL	8 µg/mL (≈ 13.8 µM)	0.5 µg/mL (≈ 0.86 µM)	8 µg/mL (≈ 13.8 µM)	>128	–
Cc1c(CN2CCSCC2)cc(-c2ccc(Cl)cc2Cl)n1-c1ccc(F)cc1	> 16 µg/mL	64 µg/mL	4 µg/mL (≈ 9.19 µM)	2 µg/mL (≈ 4.59 µM)	> 16 µg/mL	32	–
CO[C@H]1/C=C/O[C@@]2(C)Oc3c(C)c(O)c4c(O)c(c(/C=N/N5CCN(C)CC5)c(O)c4c3C2=O)NC(=O)/C(C)=C\C=C\[C@H](C)[C@H](O)[C@@H](C)[C@@H](O)[C@@H](C)[C@H](OC(C)=O)[C@@H]1C [RIFAMPIN]	0.6 µg/mL (≈ 0.729 µM)	64 µg/mL	0.3 µg/mL (≈ 0.365 µM)	0.3 µg/mL (≈ 0.365 µM)	32 µg/mL (≈ 38.9 µM)	213	3 µg/mL
Cc1c(CN2CCSCC2)cc(-c2ccc(F)cc2)n1-c1ccccc1Cl	> 16 µg/mL	8 µg/mL	> 16 µg/mL	2 µg/mL (≈ 4.99 µM)	> 16 µg/mL	4	–
Cc1c(CN2CCN(C)CC2)cc(-c2ccc(Cl)cc2Cl)n1-c1ccc(F)cc1	> 16 µg/mL	16 µg/mL	2 µg/mL (≈ 4.63 µM)	8 µg/mL (≈ 18.5 µM)	> 16 µg/mL	2	–
Cc1c(CN2CCN(C)CC2)cc(-c2ccccc2Cl)n1-c1ccc(F)cc1	> 16 µg/mL	2 µg/mL	16 µg/mL (≈ 40.2 µM)	8 µg/mL (≈ 20.1 µM)	> 16 µg/mL	0.25	–
Cc1ccccc1-c1cc(CN2CCN(C)CC2)c(C)n1-c1ccc(F)cc1	> 16 µg/mL	2 µg/mL	> 16 µg/mL	> 16 µg/mL	> 16 µg/mL	–	–
